Source: ChEMBL document CHEMBL1126742, “Syntheses of 5'-substituted analogues of carbocyclic 3-deazaadenosine as potential antivirals” (J Med Chem, 1993)
≈ marks a conversion by molar mass, not a printed value.

Legend:
[1] = tested on: Vero; assay: Minimum toxic concentration against vaccinia virus (vero cell line); type: functional, Chlorocebus sabaeus
Method in brief: (§1)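 Host-cell toxicity was measured alongside the antiviral test. MTC is the lowest concentration of test compound giving a 50% reduction in percent survival of viable host cells.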

[2] = tested on: Vero; assay: Inhibitory concentration (reduction in cytopathic effect) against vaccinia virus (vero cell line); type: functional, cell-based; conditions: Chlorocebus sabaeus
Method in brief: (§2)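 Antiviral activity was scored as inhibition of virus cytopathic effect (CPE) in the named host cells. IC50 is the drug concentration giving a 50% reduction in virus CPE.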

[3] = tested on: Vero; assay: Virus rating against vaccinia virus ( vero cell line); type: functional, Chlorocebus sabaeus
Method in brief: (§3)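 The virus rating is computed from CPE-inhibition data by the Huffman and Sidwell method. VR > 1 means definite to moderate activity; VR < 0.5 means no significant activity.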

[4] = tested on: L929; assay: Minimum toxic concentration against vesicular stomatitis virus (L-929 cell line); type: functional, Mus musculus; method in brief: as §1
[5] = tested on: L929; assay: Inhibitory concentration (reduction in cytopathic effect) against vesicular stomatitis virus (L-929 cell line); type: functional, cell-based; conditions: Mus musculus; method in brief: as §2
[6] = tested on: Vero; assay: Virus rating against vaccinia virus (vero cell line); type: functional, Chlorocebus sabaeus; method in brief: as §3
[7] = tested on: L929; assay: Virus rating against vesicular stomatitis virus (L-929 cell line); type: functional, Mus musculus; method in brief: as §3
[8] = tested on: LLC-MK2; assay: Virus rating against yellow fever virus (MK2 cell line); Evaluated by plaque reduction assay; type: functional, cell-based; conditions: Cercopithecidae
[9] = tested on: LLC-MK2; assay: Minimum toxic concentration against yellow fever virus (MK2 cell line); type: functional, Cercopithecidae; method in brief: as §1
[10] = tested on: LLC-MK2; assay: Inhibitory concentration (reduction in cytopathic effect) against yellow fever virus (MK2 cell line); type: functional, cell-based, Cercopithecidae; conditions: Macaca mulatta; method in brief: as §2
[11] = tested on: Vaccinia virus; assay: Minimum inhibitory concentration against vaccinia virus; type: functional; conditions: Orthopoxvirus vaccinia
[12] = tested on: Vesicular stomatitis virus; assay: Minimum inhibitory concentration against vesicular stomatitis virus; type: functional
[13] = tested on: L929; assay: Minimum toxic concentration against vaccinia virus (L-929 cell line); type: functional, Mus musculus; method in brief: as §1
[14] = tested on: L929; assay: Virus rating against vaccinia virus (L-929 cell line); type: functional, Mus musculus; method in brief: as §3
[15] = tested on: L929; assay: Inhibitory concentration (reduction in cytopathic effect) against vaccinia virus (L-929 cell line); type: functional, cell-based; conditions: Mus musculus; method in brief: as §2

SMILES	MTC50 [1]	IC50 [2]	VR [3]	MTC50 [4]	IC50 [5]	VR [6]	VR [7]	VR [8]	MTC50 [9]	IC50 [10]	MIC [11]	MIC [12]	MTC50 [13]	VR [14]	IC50 [15]
NC(=O)[C@H]1C[C@@H](n2cnc3c(N)nccc32)C(O)[C@H]1O (stereo partly drawn)	320 µg/mL	32 µg/mL (≈ 115 µM)	0.7	–	–	–	–	–	–	–	–	–	–	–	–
C[C@H]1C[C@@H](n2cnc3c(N)nccc32)C(O)[C@H]1O (stereo partly drawn)	100 µg/mL	3.1 µg/mL (≈ 12.5 µM)	–	100 µg/mL	100 µg/mL (≈ 403 µM)	1.4	1	Evaluated by plaque reduction assay	104 µg/mL	23 µg/mL (≈ 92.6 µM)	–	–	–	–	–
Nc1nccc2c1ncn2[C@@H]1C[C@H](CO)[C@H](O)C1O (stereo partly drawn)	–	–	–	–	–	–	–	–	–	–	20 µg/mL (≈ 75.7 µM)	20 µg/mL (≈ 75.7 µM)	–	–	–
Nc1nccc2c1ncn2[C@@H]1C[C@H](CCl)[C@H](O)C1O (stereo partly drawn)	–	–	–	283 µg/mL	88 µg/mL (≈ 311 µM)	–	0.4	–	–	–	–	–	90 µg/mL	0.6	32 µg/mL (≈ 113 µM)
NC[C@H]1C[C@@H](n2cnc3c(N)nccc32)C(O)[C@H]1O (stereo partly drawn)	320 µg/mL	18 µg/mL (≈ 68.4 µM)	–	–	–	1	–	–	–	–	–	–	–	–	–
Nc1nccc2c1ncn2[C@@H]1C[C@H](CBr)[C@H](O)C1O (stereo partly drawn)	320 µg/mL	87 µg/mL (≈ 266 µM)	–	320 µg/mL	147 µg/mL (≈ 449 µM)	0.6	0.3	–	–	–	–	–	–	–	–
OC[C@H]1C[C@@H](n2cnc3cnccc32)C(O)[C@H]1O (stereo partly drawn)	–	–	–	79 µg/mL	49 µg/mL (≈ 197 µM)	–	0.7	Evaluated by plaque reduction assay	100 µg/mL	70 µg/mL (≈ 281 µM)	–	–	249 µg/mL	1	7 µg/mL (≈ 28.1 µM)
